Source: PubChem BioAssay
B2AR ag = activates human beta-2 adrenergic receptor causing internalization. P07550. Am2.2-beta2AR cells, FAP receptor internalization, flow cytometry. response, % (no concentration beside the values). actives 0.43% (n = 340,000). AID 504454;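 active means response above a set limit, near 3 SD of response in nonfluorescent compounds, cut at about 42% in these data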
Mdm2-MdmX inh = inhibitors of human Mdm2/MdmX interaction; inhibition, % at 8 µM; actives 3% (n = 330,000); O15151+Q00987; SaOS-2 split-luciferase Mdm2/MdmX complementation, luminescence;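 active means inhibition of at least 50% at 8 µM in the primary screen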
Target sequence (O15151 whole entry, looked up): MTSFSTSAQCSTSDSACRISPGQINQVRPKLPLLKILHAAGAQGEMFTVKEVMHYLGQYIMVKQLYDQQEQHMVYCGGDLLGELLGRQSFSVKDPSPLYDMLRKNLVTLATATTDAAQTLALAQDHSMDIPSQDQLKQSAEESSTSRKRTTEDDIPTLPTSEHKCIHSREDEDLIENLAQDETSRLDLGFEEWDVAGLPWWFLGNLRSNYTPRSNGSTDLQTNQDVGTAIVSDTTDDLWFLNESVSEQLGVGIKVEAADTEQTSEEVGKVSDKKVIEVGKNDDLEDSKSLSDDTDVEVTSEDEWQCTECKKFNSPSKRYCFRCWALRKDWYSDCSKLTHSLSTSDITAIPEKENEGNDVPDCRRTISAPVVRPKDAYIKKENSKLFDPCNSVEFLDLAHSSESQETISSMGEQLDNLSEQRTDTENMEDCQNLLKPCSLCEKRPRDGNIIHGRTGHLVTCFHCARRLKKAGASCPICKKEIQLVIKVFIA
Target sequence (Q00987 whole entry, looked up): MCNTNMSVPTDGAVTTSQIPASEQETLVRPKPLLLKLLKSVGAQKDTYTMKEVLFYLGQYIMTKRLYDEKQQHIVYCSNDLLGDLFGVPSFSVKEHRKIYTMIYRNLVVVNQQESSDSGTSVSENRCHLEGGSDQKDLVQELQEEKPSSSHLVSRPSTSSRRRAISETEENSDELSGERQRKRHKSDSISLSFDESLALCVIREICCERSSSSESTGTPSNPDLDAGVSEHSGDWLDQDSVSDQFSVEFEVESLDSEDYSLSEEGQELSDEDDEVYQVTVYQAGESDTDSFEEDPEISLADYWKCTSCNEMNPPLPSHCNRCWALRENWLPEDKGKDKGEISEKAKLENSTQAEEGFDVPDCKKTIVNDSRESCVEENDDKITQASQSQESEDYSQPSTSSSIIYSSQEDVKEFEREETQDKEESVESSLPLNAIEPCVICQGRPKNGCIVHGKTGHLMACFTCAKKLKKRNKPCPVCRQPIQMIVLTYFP
Mdm2 ligase inh = Mdm2 E3 ligase (human) inhibition. cell-based MDM2 ubiquitination luciferase reporter, 2 h; 0 = plate control, 100 = twice control, blank-subtracted. AID 1230. actives 0.11% (n = 210,000). signal enhancement, % at 5 µM;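 active means signal enhancement of 30% or more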;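 further: luminescence tracks abundance of the self-degrading MDM2-luciferase fusion protein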
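Assay system: stable mammalian line carrying autodegrading MDM2–luciferase fusion reporter; amount: 2000 cells seeded into each well; buffer or medium: DMEM; benchmarks: plate control and blank wells; signal: luciferase luminescence; timing: 2 h compound exposure at 37 °C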
XBP1 UPR activ = activators of adaptive arm of unfolded protein response (XBP1); CHO-XBP1 luciferase reporter, IRE1-XBP1 UPR activation, luminescence; percent of tunicamycin response, DMSO as zero; activation, % at 20 µM; actives 0.33% (n = 330,000);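 active means versus positive control, 20 µM dose yields 30% or more activation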;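 further: 100% = tunicamycin at 10 µg/mL and 0% = DMSO only wells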
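Material: CHO cell line with stable XBP1 luciferase reporter; schedule: 16-18 h cell attachment at 37 °C, then 6 h compound exposure; signal: glow luminescence from Steady-Glo reagent; medium: serum-containing F12 medium, 10% FBS; benchmarks: tunicamycin 10 µg/mL and vehicle-only wells; read-out: percent activation relative to tunicamycin reference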
UPR CHOP act = apoptotic UPR (CHOP) activation | CHO-CHOP luciferase reporter, luminescence; percent of tunicamycin response over DMSO baseline | activation, % at 10 µM | actives 0.34% (n = 330,000) | AID 449763;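 active means at 10 µM dose, activation of 40% or more, normalized to positive control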;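 further: 100% = tunicamycin at 10 µg/mL and 0% = DMSO alone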
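measured by = luciferase luminescence | assay system = CHO-CHOP cells, stable luciferase reporter of PERK-eIF2a-CHOP signalling | amount = 500 reporter cells seeded per well | timing = 6 h compound exposure at 37 °C after overnight seeding | controls = positive tunicamycin 10 µg/mL, negative DMSO alone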
Dynein cargo inh = dynein cargo transport inhibition | 3617.4 mouse cells, GR-EGFP nuclear translocation imaging; test concentration mostly 20 µM; stimulated with dexamethasone, 1 µM; active compounds read low | z-score, hits read low | actives 0.47% (n = 220,000);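 active means plate z-score of nuclear minus cytoplasmic receptor signal below a set negative limit, without overly bright fluorescence or cell loss, cut at about -3.5 in these data, passing the limit was not always enough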;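 further: z-score of nuclear minus cytoplasmic ring GR-EGFP intensity difference per well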
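Buffer or medium – tet-free medium with charcoal-stripped serum · Signal – automated 10x imaging of fixed Hoechst-stained cells · Also added – dexamethasone agonist, 1.0 µM final, for 30 min · Incubation – induction 48 h, compound 1 h, agonist 30 min · Read-out – GR-EGFP nuclear translocation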
Mdm2 MdmX conf = human Mdm2/MdmX binding inhibition, confirmed | shares compounds with Mdm2-MdmX inh | luminescent assay | inhibition, % at 8 µM | actives 55% (n = 10,000) | AID 489028; in the data active means inhibition above about 40%
Full FLuc ctr = counter-screen for Mdm2/MdmX inhibitors: full-length luciferase; shares compounds with Mdm2-MdmX inh; SaOS-2 full-length luciferase counterscreen, luminescence; inhibition, % at 8 µM; actives 77% (n = 6,200);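 active means mean inhibition at 8 µM reaching about 37%, which flags the compound as non-specific, limit read from the data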;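 further: p53-null SaOS-2 cells with luciferase driven by a doxycycline-inducible promoter; compound on cells about two nights before reading with doxycycline added after day one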
An asterisk follows results filed as active; x = no result shown; ! = not active in a repeat. In the library only some 3.7% were active in any assay of this set; here they are far more common.

SMILES | B2AR ag | Mdm2-MdmX inh | Mdm2 ligase inh | XBP1 UPR activ | UPR CHOP act | Dynein cargo inh | Mdm2 MdmX conf | Full FLuc ctr
CCCC(=O)NC(c1cccs1)c1cc(Cl)c2cccnc2c1O (stereo unspecified) | 10 | 82* | -11 | -1 | -1 | -0.15 | 69* | 25
Oc1c(C(Nc2nc3ccccc3s2)c2ccco2)ccc2cccnc12 (stereo unspecified) | 3 | 61* | 5 | -1 | 3 | 0.32 | 85* | 42*
COc1ccc(OC)c(Nc2ncnc3ccc(Br)cc23)c1 | 1 | 51* | x | 1 | 0 | x | 35 | x
N#C/C(=C\Nc1ccc2cn[nH]c2c1)c1nc(-c2ccccc2)cs1 | 3 | x | -9 | x | x | 1.3 | x | x
COc1cc(/C=N\NC(=O)CNC(=O)C2COc3ccccc3O2)ccc1O (stereo unspecified) | -5 | -2 | -9 | -1 | 0 | 0.73 | x | x
FC(F)Sc1ccc(NC(=S)NCC2CCCCC2)cc1 | 2 | 65* | -18 | 6 | 4 | -1.2 | -4 | x
C=CCn1c(SCC(=O)c2[nH]c(C)c(C(=O)OCC)c2C)nc2scc(-c3ccccc3)c2c1=O | 12 | 95* | 3 | 17 | 16 | -0.44 | 60* | 46*
COc1ccc(-c2nc3c(c(SCC(=O)Nc4cccc(O)c4)n2)Cc2c(CO)cnc(C)c2O3)cc1 | 16 | 4 | x | -3 | 2 | x | x | x
COc1ccc(C(=O)CN2C(=O)c3ccccc3S2(=O)=O)cc1 | -7 | 94* | -73 | -8 | -7 | 0.16 | 95* | 26
O=C(COC(=O)Cc1c(F)cccc1Cl)NCc1ccc2c(c1)OCO2 | 0 | 18 | x | 2 | 0 | x | x | x
CCOC(=O)c1ccccc1NC(=O)Cc1c(C(=O)O)n(C)c2ccccc12 | 2 | -14 | x | -6 | 0 | x | x | x
COc1cc(OC)cc(C(=O)Nc2nc(-c3ccccc3)c(-c3ccccc3)o2)c1 | -190 | 56* | -3 | 0 | 0 | 0.37 | 36 | x
COc1ccc(CCNC(=O)c2nnn(-c3ccc4c(c3)OCCO4)c2N)cc1OC | 0 | 80* | -49 | -3 | -4 | -0.84 | 79* | 38*
Cc1nn(-c2ccccc2)c(N2CCCC2)c1/C=N/NC(=O)c1cc(-c2ccccn2)nc2ccccc12 | 1 | 63* | -11 | 1 | -1 | -0.36 | 15 | x
CCCCC(CC)CO (stereo unspecified) | 4 | 8 | x | 0 | 3 | x | x | x
O=C(Nc1ccc(N2CCCCC2)cc1)c1ccc([N+](=O)[O-])o1 | 27 | 34 | x | -10 | 35 | x | x | x
Cc1nc(SCC(=O)Nc2ccccc2C(F)(F)F)c2c(=O)n(C)c(=O)n(C)c2n1 | 8 | 95* | x | 3 | 0 | 0.44 | 2 | x
COc1ccc(C2=Nn3c(nnc3-c3ccccc3)SC2)cc1OC | -4 | 33 | -6 | 8 | -2 | -1.2 | x | x
S=C(Nc1cccc(Cl)c1)N(CCCN1CCCC1)Cc1cccn1Cc1ccc(Cl)cc1 | 27 | 62* | 5 | 9 | 4 | 0.55 | 33 | x
COC(=O)[C@H](CC(C)C)N(Cc1ccccc1)S(=O)(=O)N(Cc1ccc(OC)cc1)[C@@H](CC(C)C)C(=O)OC | 6 | 29 | x | -1 | 7 | x | x | x
Cc1c(Cc2ccccc2)c(=O)oc2cc(OCC(=O)N3CCC(C(N)=O)CC3)ccc12 | 0 | -10 | x | -3 | -1 | x | x | x
Cc1ccc(-c2nnc3c(C(F)(F)F)nc4ccccc4n23)cc1 | 12 | 54* | 12 | 7 | 1 | 0.25 | 15 | x
CCCn1c(SCC(=O)N2CCc3ccccc32)n[nH]c1=O | 1 | -19 | x | 2 | 0 | x | x | x
CN(Cc1ccccc1)C(=O)COC(=O)CCN1C(=O)C2CC=CCC2C1=O (stereo unspecified) | 10 | 6 | x | 0 | 4 | x | x | x
CN(C)CCCN1c2ccccc2Sc2ccc(Cl)cc21 | 14 | 68* | -14 | -2 | 0 | 0.57 | 13 | x
SMILES | B2AR ag | Mdm2-MdmX inh | Mdm2 ligase inh | XBP1 UPR activ | UPR CHOP act | Dynein cargo inh | Mdm2 MdmX conf | Full FLuc ctr
COc1ccc(C)cc1NS(=O)(=O)c1ccccc1 | 1 | x | x | x | x | x | x | x
COc1ccc(C2=NOC(C(=O)NCc3ccco3)C2)cc1 (stereo unspecified) | 1 | 50 | -2 | 3 | 1 | 0.43 | x | x
CCOC(=O)[C@H]1[C@H]2COc3ccc(Br)cc3[C@@H]2N2C(=O)c3ccc(Cl)cc3NC(=O)[C@@]12C | 6 | 54* | x | 8 | -1 | x | 34 | x
O=C(Nc1ccccc1F)Nc1cc(S(=O)(=O)N2CCOCC2)ccc1N1CCCC1 | -7 | 21 | -4 | -1 | 1 | -0.0054 | x | x
Cc1cccc(N2CCN(S(=O)(=O)c3cc(-c4cc(C)no4)ccc3C)CC2C)c1 (stereo unspecified) | -1 | 50* | x | -5 | -1 | x | 54* | 38*
COc1ccc(N/N=C(/C)c2cnnc(-c3ccccc3)n2)cc1 | 9 | 79* | 1 | 1 | 6 | 0.026 | -2 | x
CCCN1C(=O)c2ccccc2NC1c1ccc(OC)cc1O (stereo unspecified) | 0 | 64* | 19 | -3 | 2 | 1.5 | 54* | 72*
Cc1ccc(S(=O)(=O)N(CC(=O)NC2CCCCCC2)c2ccccc2F)cc1 | -6 | -8 | -12 | -1 | 0 | -0.026 | x | x
Cc1ccc(N(C)S(=O)(=O)c2ccc(-c3cc(C)no3)s2)cc1 | -21 | 54* | x | -5 | -1 | x | 55* | 59*
COc1ccc(-c2oc3ccccc3c2C#Cc2cncn2C)cc1 | 10 | 72* | x | 9 | 4 | x | 61* | 44*
Cc1ccc(C)c(C(=O)c2ccccc2NC(=O)c2ccccn2)c1 | 1 | 57* | x | -2 | 1 | x | 58* | 73*
CC(C)(C)c1ccc2c(c1)OC(C(=O)N/N=C\c1ccncc1)CO2 (stereo unspecified) | 3 | -35 | 0 | 2 | 1 | -0.26 | x | x
COc1cccc(-c2ccc(C#N)c(SCC(=O)NCc3ccco3)n2)c1 | 9 | 28 | 1 | -2 | -2 | -0.76 | x | x
